{
  "source": "ChEMBL document CHEMBL3407471",
  "about": "“Development of potent inhibitors of pyocyanin production in Pseudomonas aeruginosa” (J Med Chem, 2015)",
  "key": {"Escherichia coli [1]": {"system": "Escherichia coli", "experiment": "Competitive binding to LasR in Escherichia coli at 100 to 500 uM", "outline": "(§1)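 Competition format: compound at 100 μM and 500 μM combined with increasing amounts of the receptor's native AHL (LasR or RhlR). Receptor response compared with a DMSO control.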"}, "Pseudomonas aeruginosa [2]": {"system": "Pseudomonas aeruginosa", "experiment": "Inhibition of pyocyanin production in wild-type Pseudomonas aeruginosa PA14 assessed as down regulation of fumC relative to control", "type": "functional", "outline": "(§2)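 Wild-type PA14 cultures treated with compound, and a DMSO-treated culture served as control. RNA extracted and analysed by microarray. Genes counted as changed when expression differed by more than 2-fold.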"}, "Pseudomonas aeruginosa [3]": {"system": "Pseudomonas aeruginosa", "experiment": "Inhibition of quorum sensing activity in wild-type Pseudomonas aeruginosa PA14 assessed as inhibition of pyocyanin production at 100 uM by spectrophotometry relative to control", "type": "functional", "outline": "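Wild-type P. aeruginosa PA14 cultures exposed to compound at 100 μM. Pyocyanin read as absorbance at 695 nm. Efficacy scaled so that wild-type pyocyanin level = 0% and absorbance equal to background medium = 100%.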"}, "Pseudomonas aeruginosa [4]": {"system": "Pseudomonas aeruginosa", "experiment": "Inhibition of pyocyanin production in wild-type Pseudomonas aeruginosa PA14 assessed as down regulation of PA14_35160 relative to control", "type": "functional", "outline": "as §2"}, "Pseudomonas aeruginosa [5]": {"system": "Pseudomonas aeruginosa", "experiment": "Antibiofilm activity against wild-type static Pseudomonas aeruginosa PA14 at 100 uM by spectrophotometry", "type": "functional"}, "Escherichia coli [6]": {"system": "Escherichia coli", "experiment": "Agonist activity at RhlR in Escherichia coli at 100 uM"}, "Pseudomonas aeruginosa [7]": {"system": "Pseudomonas aeruginosa", "experiment": "Inhibition of pyocyanin production in wild-type Pseudomonas aeruginosa PA14 assessed as down regulation of mexI relative to control", "type": "functional", "outline": "as §2"}, "Escherichia coli [8]": {"system": "Escherichia coli", "experiment": "Agonist activity at LasR in Escherichia coli at 100 uM"}, "Pseudomonas aeruginosa [9]": {"system": "Pseudomonas aeruginosa", "experiment": "Inhibition of pyocyanin production in wild-type Pseudomonas aeruginosa PA14 assessed as down regulation of mexG relative to control", "type": "functional", "outline": "as §2"}, "Pseudomonas aeruginosa [10]": {"system": "Pseudomonas aeruginosa", "experiment": "Inhibition of pyocyanin production in wild-type Pseudomonas aeruginosa PA14 assessed as down regulation of trxB2 relative to control", "type": "functional", "outline": "as §2"}, "Pseudomonas aeruginosa [11]": {"system": "Pseudomonas aeruginosa", "experiment": "Inhibition of pyocyanin production in wild-type Pseudomonas aeruginosa PA14 assessed as down regulation of PA14_51830 relative to control", "type": "functional", "outline": "as §2"}, "Pseudomonas aeruginosa [12]": {"system": "Pseudomonas aeruginosa", "experiment": "Inhibition of pyocyanin production in wild-type Pseudomonas aeruginosa PA14 assessed as down regulation of mexH relative to control", "type": "functional", "outline": "as §2"}, "Escherichia coli [13]": {"system": "Escherichia coli", "experiment": "Antagonist activity at RhlR in Escherichia coli assessed as reduction of AHL-induced GFP production at 100 uM"}, "Pseudomonas aeruginosa [14]": {"system": "Pseudomonas aeruginosa", "experiment": "Inhibition of pyocyanin production in wild-type Pseudomonas aeruginosa PA14 assessed as down regulation of PA14_03090 relative to control", "type": "functional", "outline": "as §2"}, "Pseudomonas aeruginosa [15]": {"system": "Pseudomonas aeruginosa", "experiment": "Inhibition of pyocyanin production in wild-type Pseudomonas aeruginosa PA14 assessed as down regulation of PA14_58040 relative to control", "type": "functional", "outline": "as §2"}, "Pseudomonas aeruginosa [16]": {"system": "Pseudomonas aeruginosa", "experiment": "Inhibition of pyocyanin production in wild-type Pseudomonas aeruginosa PA14 assessed as down regulation of opmD relative to control", "type": "functional", "outline": "as §2"}, "Pseudomonas aeruginosa [17]": {"system": "Pseudomonas aeruginosa", "experiment": "Inhibition of pyocyanin production in wild-type Pseudomonas aeruginosa PA14 assessed as down regulation of PA14_16310 relative to control", "type": "functional", "outline": "as §2"}, "Pseudomonas aeruginosa [18]": {"system": "Pseudomonas aeruginosa", "experiment": "Inhibition of pyocyanin production in wild-type Pseudomonas aeruginosa PA14 assessed as down regulation of katB relative to control", "type": "functional", "outline": "as §2"}, "Escherichia coli [19]": {"system": "Escherichia coli", "experiment": "Antagonist activity at LasR in Escherichia coli assessed as reduction of AHL-induced GFP production at 100 uM"}, "Pseudomonas aeruginosa [20]": {"system": "Pseudomonas aeruginosa", "experiment": "Inhibition of pyocyanin production in wild-type Pseudomonas aeruginosa PA14 assessed as down regulation of PA14_22320 relative to control", "type": "functional", "outline": "as §2"}, "Pseudomonas aeruginosa [21]": {"system": "Pseudomonas aeruginosa", "experiment": "Antimicrobial activity against wild-type Pseudomonas aeruginosa PA14", "type": "functional"}, "Pseudomonas aeruginosa [22]": {"system": "Pseudomonas aeruginosa", "experiment": "Inhibition of pyocyanin production in wild-type Pseudomonas aeruginosa PA14 assessed as down regulation of PA14_21530 relative to control", "type": "functional", "outline": "as §2"}, "Escherichia coli [23]": {"system": "Escherichia coli", "experiment": "Competitive binding to RhlR in Escherichia coli at 100 to 500 uM", "outline": "as §1"}, "Pseudomonas aeruginosa [24]": {"system": "Pseudomonas aeruginosa", "experiment": "Inhibition of pyocyanin production in wild-type Pseudomonas aeruginosa PA14 assessed as down regulation of ahpF relative to control", "type": "functional", "outline": "as §2"}, "Pseudomonas aeruginosa [25]": {"system": "Pseudomonas aeruginosa", "experiment": "Inhibition of pyocyanin production in wild-type Pseudomonas aeruginosa PA14 assessed as down regulation of katA relative to control", "type": "functional", "outline": "as §2"}, "Pseudomonas aeruginosa [26]": {"system": "Pseudomonas aeruginosa", "experiment": "Inhibition of quorum sensing activity in wild-type Pseudomonas aeruginosa PA14 assessed as inhibition of pyocyanin production by spectrophotometry relative to control", "type": "functional", "outline": "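Pyocyanin produced by wild-type PA14, read by absorbance at 695 nm, across a range of compound levels. IC50 derived from the dose–response.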"}},
  "note": "Calls of active or inactive are those of the source. Unless noted, the rule behind the calls is not given here.",
  "data": [
    {"smiles": "O=C(CCCCCOc1cccc(Br)c1)Nc1ccnc(C(F)(F)F)c1", "values": [
      {"measurement": "Activity", "setting": "Escherichia coli [1]", "result": "inactive"},
      {"measurement": "fold change (FC)", "setting": "Pseudomonas aeruginosa [2]", "result": 2.71},
      {"measurement": "Efficacy", "setting": "Pseudomonas aeruginosa [3]", "result": 99, "unit": "%"},
      {"measurement": "fold change (FC)", "setting": "Pseudomonas aeruginosa [4]", "result": 4.93},
      {"measurement": "Activity", "setting": "Pseudomonas aeruginosa [5]", "result": "inactive"},
      {"measurement": "Activity", "setting": "Escherichia coli [6]", "result": "inactive"},
      {"measurement": "fold change (FC)", "setting": "Pseudomonas aeruginosa [7]", "result": 2.84},
      {"measurement": "Activity", "setting": "Escherichia coli [8]", "result": "inactive"},
      {"measurement": "fold change (FC)", "setting": "Pseudomonas aeruginosa [9]", "result": 2.68},
      {"measurement": "fold change (FC)", "setting": "Pseudomonas aeruginosa [10]", "result": 27.79},
      {"measurement": "fold change (FC)", "setting": "Pseudomonas aeruginosa [11]", "result": 5.6},
      {"measurement": "fold change (FC)", "setting": "Pseudomonas aeruginosa [12]", "result": 2.93},
      {"measurement": "Activity", "setting": "Escherichia coli [13]", "result": "inactive"},
      {"measurement": "fold change (FC)", "setting": "Pseudomonas aeruginosa [14]", "result": 14.35},
      {"measurement": "fold change (FC)", "setting": "Pseudomonas aeruginosa [15]", "result": 5.67},
      {"measurement": "fold change (FC)", "setting": "Pseudomonas aeruginosa [16]", "result": 2.5},
      {"measurement": "fold change (FC)", "setting": "Pseudomonas aeruginosa [17]", "result": 3.27},
      {"measurement": "fold change (FC)", "setting": "Pseudomonas aeruginosa [18]", "result": 4.15},
      {"measurement": "Activity", "setting": "Escherichia coli [19]", "result": "inactive"},
      {"measurement": "fold change (FC)", "setting": "Pseudomonas aeruginosa [20]", "result": 35.99},
      {"measurement": "Activity", "setting": "Pseudomonas aeruginosa [21]", "result": "inactive"},
      {"measurement": "fold change (FC)", "setting": "Pseudomonas aeruginosa [22]", "result": 44.39},
      {"measurement": "Activity", "setting": "Escherichia coli [23]", "result": "inactive"},
      {"measurement": "fold change (FC)", "setting": "Pseudomonas aeruginosa [24]", "result": 33.03},
      {"measurement": "fold change (FC)", "setting": "Pseudomonas aeruginosa [25]", "result": 20.8},
      {"measurement": "IC50", "setting": "Pseudomonas aeruginosa [26]", "result": 2700, "unit": "nM"}
    ]}
  ]
}
